Experiment [1] concerns Pseudomonas aeruginosa. In words: Antibacterial activity against Pseudomonas aeruginosa ATCC 27853 assessed as increase in bacterial growth at 5 to 50 ug/ml by microplate assay. Format: functional, organism-based. An outline of the steps:
(§1)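 Overnight P. aeruginosa ATCC 27853 culture diluted to 10% (v/v) in LB medium. 190 µL of culture plus 10 µL of 1 or 0.1 mg/mL stock in DMSO–water (1:1), giving 50 or 5 µg/mL. 8 replicates; vehicle-only negative control. Incubated 37 °C, 24 h; growth read as OD600. Mean ± SD, Student's t-test, p ≤ 0.05.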

Experiment [2] has as its system Pseudomonas aeruginosa. In words: Inhibition of quorum sensing activity in Pseudomonas aeruginosa ATCC 27853 assessed as N-acylhomoserin lactones production at 5 to 50 ug/ml after 24 hrs by measuring beta-galactosidase activity by spectrophotometry.
In experiment [3] the test system is Pseudomonas aeruginosa. Nature of the experiment: Antibacterial activity against Pseudomonas aeruginosa ATCC 27853 assessed as growth inhibition at 5 to 50 ug/ml after 24 hrs by microplate assay. It is filed as functional, organism-based. An outline of the steps:
as §1

Experiment [4] has as its system Pseudomonas aeruginosa. In words: Induction of Pseudomonas aeruginosa ATCC 27853 biofilm formation at 0.6 uM after 24 hrs using crystal violet staining by spectrophotometry analysis. Format: functional, organism-based.
For experiment [5], the system named is Pseudomonas aeruginosa. In words: Inhibition of Pseudomonas aeruginosa ATCC 27853 biofilm formation at 5 to 50 ug/ml after 24 hrs using crystal violet staining by spectrophotometry analysis. Format: functional, organism-based. An outline of the steps:
(§2)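 ATCC 27853 culture diluted to 10% (v/v) in LB and dosed from DMSO–water (1:1) stocks of 1 or 0.1 mg/mL (10 µL into 190 µL), 8 replicates, vehicle control. After 24 h at 37 °C, liquid discarded and wells washed three times with PBS. Stained with 0.1% crystal violet for 20 min, rinsed with water, dye eluted with absolute EtOH, A540 read. Mean ± SD, Student's t-test.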

Experiment [6] concerns Pseudomonas aeruginosa. In words: Antibacterial activity against Pseudomonas aeruginosa ATCC 27853 assessed as growth inhibition by microplate assay. It is filed as functional, organism-based. An outline of the steps:
as §1

The test system of experiment [7] is Pseudomonas aeruginosa. Nature of the experiment: Induction of Pseudomonas aeruginosa ATCC 27853 biofilm formation at 50 ug/ml after 24 hrs using crystal violet staining by spectrophotometry analysis relative to control. It is filed as functional. An outline of the steps:
as §2

The test system of experiment [8] is Pseudomonas aeruginosa. Nature of the experiment: Antibacterial activity against Pseudomonas aeruginosa ATCC 27853 assessed as growth inhibition at 50 ug/ml by microplate assay relative to control. Format: functional. The note with it: read-out: GI. An outline of the steps: as §1
The test system of experiment [9] is Pseudomonas aeruginosa. In words: Induction of quorum sensing in Pseudomonas aeruginosa ATCC 27853 assessed as N-acylhomoserin lactones production at 50 ug/ml after 24 hrs by measuring beta-galactosidase activity by spectrophotometry.
The test system of experiment [10] is Pseudomonas aeruginosa. Nature of the experiment: Antibacterial activity against Pseudomonas aeruginosa ATCC 27853 assessed as increase in bacterial growth at 50 ug/ml by microplate assay relative to control. It is filed as functional. An outline of the steps: as §1
In experiment [11] the test system is Pseudomonas aeruginosa. In words: Inhibition of Pseudomonas aeruginosa ATCC 27853 biofilm formation at 5 ug/ml after 24 hrs using crystal violet staining by spectrophotometry analysis relative to control. Format: functional. An outline of the steps:
as §2

Experiment [12] relates to Pseudomonas aeruginosa. In words: Inhibition of Pseudomonas aeruginosa ATCC 27853 biofilm formation at 50 ug/ml after 24 hrs using crystal violet staining by spectrophotometry analysis relative to control. The conditions noted are these: ATCC 27853, 24 h.
The subject of experiment [13] is Pseudomonas aeruginosa. Nature of the experiment: Inhibition of quorum sensing activity in Pseudomonas aeruginosa ATCC 27853 assessed as N-acylhomoserin lactones production at 5 ug/ml after 24 hrs by measuring beta-galactosidase activity by spectrophotometry relative to control. Details: scale not given: the % may be the effect or the level left.
Experiment [14] relates to Pseudomonas aeruginosa. Nature of the experiment: Antibacterial activity against Pseudomonas aeruginosa ATCC 27853 assessed as growth inhibition at 5 ug/ml by microplate assay. Format: functional. An outline of the steps: as §1
Experiment [15] deals with Pseudomonas aeruginosa. Nature of the experiment: Inhibition of quorum sensing activity in Pseudomonas aeruginosa ATCC 27853 assessed as N-acylhomoserin lactones production at 5 ug/ml after 24 hrs by measuring beta-galactosidase activity by spectrophotometry.
Experiment [16] deals with Pseudomonas aeruginosa. Nature of the experiment: Inhibition of Pseudomonas aeruginosa ATCC 27853 biofilm formation at 16.4 uM after 24 hrs using crystal violet staining by spectrophotometry analysis relative to control. Format: functional. The conditions noted are these: ATCC 27853, 24 h. The procedure, abridged:
as §2

Experiment [17] deals with Pseudomonas aeruginosa. In words: Antibacterial activity against Pseudomonas aeruginosa ATCC 27853 assessed as growth inhibition at 5 ug/ml after 24 hrs by microplate assay relative to control. It is filed as functional. The note with it: ATCC 27853, 24 h, read-out: GI. An outline of the steps:
as §1

For experiment [18], the system named is Pseudomonas aeruginosa. In words: Inhibition of Pseudomonas aeruginosa ATCC 27853 biofilm formation at 5 ug/ml after 24 hrs using crystal violet staining by spectrophotometry analysis. Format: functional. The conditions noted are these: ATCC 27853, 24 h. An outline of the steps: as §2
For experiment [19], the system named is Pseudomonas aeruginosa. Nature of the experiment: Inhibition of quorum sensing activity in Pseudomonas aeruginosa ATCC 27853 assessed as N-acylhomoserin lactones production at 16.4 uM after 24 hrs by measuring beta-galactosidase activity by spectrophotometry. Details: scale not given: the % may be the effect or the level left.

Calls of active or inactive are those of the source. No cut-off for these calls is given here.

The inhibition is the share of the control response that was lost under treatment.

For `C=CC1(O)CC[C@@]2(C)[C@H](C)CC[C@@]2(C)[C@@H]1C` (stereo not given in full), in the experiment on Pseudomonas aeruginosa [1], the result was Active. Also, the inhibition entry in the experiment on Pseudomonas aeruginosa [2] and with Pseudomonas aeruginosa [5] was “Active” in each case. Also, the “growth inhibition (GI)” value in the experiment on Pseudomonas aeruginosa [3] is “Active”. For the same compound, the biofilm induction entry with Pseudomonas aeruginosa [4] was “inactive”.
For `CC1=C2C[C@@]3(C)CC[C@H](C(C)C)[C@@H]3CC[C@H](C)[C@]2(O)CC1=O` [FUSICOAURITONE], the “growth inhibition (GI)” value with Pseudomonas aeruginosa [6] is “Dose-dependent effect”. Further, the Activity with Pseudomonas aeruginosa [7] was determined as 105%. The biofilm induction entry in the experiment on Pseudomonas aeruginosa [4] was “inactive”. Also, in the experiment with Pseudomonas aeruginosa [8], the inhibition of growth at 50 µg/mL came out at 25%. In the experiment with Pseudomonas aeruginosa [9], the outcome was Active.
For `CC1=CC(=O)[C@@H]2[C@@H](C)CC[C@H]3[C@@H](C(C)C)CC[C@]3(C)C[C@@]12O`, in the experiment with Pseudomonas aeruginosa [6], the “growth inhibition (GI)” value was “Dose-dependent effect”. Also, the results for the Activity in the experiment on Pseudomonas aeruginosa [10] and with Pseudomonas aeruginosa [7] were 15% and 95%, respectively. Further, the biofilm induction entry in the experiment on Pseudomonas aeruginosa [4] was “inactive”. For the same compound, in the experiment with Pseudomonas aeruginosa [9], the result was Active.
`COC(=O)[C@@]12Cc3occc3C(=O)[C@]1(C)CC[C@H]2C`: in the experiment on Pseudomonas aeruginosa [1], the outcome was Active. The inhibition entry in the experiment with Pseudomonas aeruginosa [2] was “inactive”. The “growth inhibition (GI)” value with Pseudomonas aeruginosa [3] was “inactive”. Besides, the biofilm induction entry in the experiment on Pseudomonas aeruginosa [4] was “inactive”.
In the case of `CC(=O)OC[C@@]12Cc3occc3C(=O)[C@]1(C)CC[C@H]2C` [NORPINGUISONE ACETATE], the outcome in the experiment on Pseudomonas aeruginosa [1] was Active. The compound also registered an inhibition at 5 µg/mL in the experiment with Pseudomonas aeruginosa [11] (ATCC 27853, 24 h) of 20%. Further, the biofilm induction result in the experiment with Pseudomonas aeruginosa [4] was “inactive”. The inhibition at 50 µg/mL with Pseudomonas aeruginosa [12] came to 27%.
Regarding `CC[C@H]1OC(=O)[C@H](C)[C@@H](O[C@H]2C[C@@](C)(OC)[C@@H](O)[C@H](C)O2)[C@H](C)[C@@H](O[C@@H]2O[C@H](C)C[C@H](N(C)C)[C@H]2O)[C@](C)(O)C[C@@H](C)CN(C)[C@H](C)[C@@H](O)[C@]1(C)O`, the Activity in the experiment with Pseudomonas aeruginosa [13] stood at 76%. In the experiment on Pseudomonas aeruginosa [14], the “growth inhibition (GI)” value is “inactive”. For the same compound, the inhibition with Pseudomonas aeruginosa [15] came to 76%.
The compound `CC1(C)[C@@H]2[C@@H]3[C@H](CC[C@@]3(C)O)[C@@](C)(O)CC[C@@H]21` came in with an inhibition at 16.4 µM with Pseudomonas aeruginosa [16] of 37%. Moreover, in the experiment with Pseudomonas aeruginosa [2], the inhibition was found to be 80%. Besides, the inhibition of growth at 5 µg/mL in the experiment on Pseudomonas aeruginosa [17] turned out to be 24%. In addition, the biofilm induction entry with Pseudomonas aeruginosa [4] is “inactive”. For the same compound, in the experiment on Pseudomonas aeruginosa [5], the inhibition result is “Active”.
As to `CC(C)[C@H]1CC[C@]2(C)CC3=C(C(=O)C[C@@]3(C)O)[C@@H](C)CC[C@@H]12`, the Activity in the experiment with Pseudomonas aeruginosa [7] is recorded as 93%. Further, the biofilm induction result with Pseudomonas aeruginosa [4] is “inactive”. Moreover, in the experiment with Pseudomonas aeruginosa [9], the outcome was Active.
`C[C@@H]1CC[C@@]2(C)C(=O)c3ccoc3C[C@@]12C`: the outcome in the experiment on Pseudomonas aeruginosa [1] was Active. Also, the inhibition entry in the experiment with Pseudomonas aeruginosa [2] and with Pseudomonas aeruginosa [5] was “Active” throughout. In the experiment on Pseudomonas aeruginosa [3], the “growth inhibition (GI)” value is “Active”. In addition, in the experiment on Pseudomonas aeruginosa [4], the biofilm induction entry was “inactive”.
Consider `O=C(O)c1cn(C2CC2)c2cc(N3CCNCC3)c(F)cc2c1=O` [CIPROFLOXACIN], for which the inhibition of growth at 5 µg/mL with Pseudomonas aeruginosa [14] (read-out: GI) was determined as 73%. In the experiment with Pseudomonas aeruginosa [18], this compound returned an inhibition at 5 µg/mL of 51%.
Compound `C=C1CC[C@H]2[C@@H]([C@@H]3[C@@H]1CC[C@@]3(C)O)C2(C)C` displayed an inhibition at 16.4 µM with Pseudomonas aeruginosa [16] of 41%. In addition, the inhibition with Pseudomonas aeruginosa [2] stood at 33%. In addition, the inhibition entry with Pseudomonas aeruginosa [11] and with Pseudomonas aeruginosa [5] was “Active” throughout. Also, the biofilm induction result in the experiment with Pseudomonas aeruginosa [4] was “inactive”. Moreover, in the experiment with Pseudomonas aeruginosa [14], the “growth inhibition (GI)” value was “Active”. Besides, the Activity in the experiment on Pseudomonas aeruginosa [19] was found to be 33%.
With `CC(C)[C@H]1CC[C@]2(C)C[C@]3(O)C(=CC(=O)[C@H]3C)[C@@H](C)CC[C@@H]12` [ANADENSIN], the “growth inhibition (GI)” value in the experiment with Pseudomonas aeruginosa [6] was “Dose-dependent effect”. In the experiment with Pseudomonas aeruginosa [16], this compound displayed an inhibition at 16.4 µM of 47%. Further, the inhibition entry in the experiment on Pseudomonas aeruginosa [2] and in the experiment with Pseudomonas aeruginosa [5] was “Active” each time. In addition, the “growth inhibition (GI)” value in the experiment on Pseudomonas aeruginosa [3] was “Active”. The biofilm induction result with Pseudomonas aeruginosa [4] is “inactive”. Moreover, the inhibition of growth at 50 µg/mL in the experiment with Pseudomonas aeruginosa [8] was determined as 16%.

The values are drawn from ChEMBL document CHEMBL1772983, “Bioactive sesqui- and diterpenoids from the Argentine liverwort Porella chilensis” (2011).
